Source: ChEMBL document CHEMBL1159047, “Synthesis and biological evaluation of antitumour-active betulin derivatives” (Bioorg Med Chem, 2010)
Active and inactive are the calls of the source. The rule behind the calls is not given here.

Assays:
[1] = tested on: 518A2; test: Growth inhibition of human 518A2 cells at 30 uM after 96 hrs by SRB assay; format: functional, cell-based
Summary of the method: (§1)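 Same SRB set-up: RPMI 1640 with 10% FBS at 37 °C, 5% CO2, and a 96 h exposure starting 24 h after seeding (DMSO or DMF ≤0.5% final). Percent viable cells relative to untreated controls is read at 30 µM, the top concentration of the 0–30 µM dilution series. Cells were fixed with TCA, stained with SRB and read at 570 nm; ≥3 independent experiments.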

[2] = tested on: A-431; test: Growth inhibition of human A431 cells at 30 uM after 96 hrs by SRB assay; format: functional, cell-based; summary of the method: as §1
[3] = tested on: A253; test: Growth inhibition of human A253 cells at 30 uM after 96 hrs by SRB assay; format: functional, cell-based; summary of the method: as §1
[4] = tested on: FaDu; test: Growth inhibition of human FADU cells at 30 uM after 96 hrs by SRB assay; format: functional, cell-based; summary of the method: as §1
[5] = tested on: A549; test: Growth inhibition of human A549 cells at 30 uM after 96 hrs by SRB assay; format: functional, cell-based; summary of the method: as §1
[6] = tested on: A2780; test: Growth inhibition of human A2780 cells at 30 uM after 96 hrs by SRB assay; format: functional, cell-based; summary of the method: as §1
[7] = tested on: DLD-1; test: Growth inhibition of human DLD1 cells at 30 uM after 96 hrs by SRB assay; format: functional, cell-based; summary of the method: as §1
[8] = tested on: HCT-8; test: Growth inhibition of human HCT8 cells at 30 uM after 96 hrs by SRB assay; format: functional, cell-based; summary of the method: as §1
[9] = tested on: HCT-116; test: Growth inhibition of human HCT116 cells at 30 uM after 96 hrs by SRB assay; format: functional, cell-based; summary of the method: as §1
[10] = tested on: HT-29; test: Growth inhibition of human HT-29 cells at 30 uM after 96 hrs by SRB assay; format: functional, cell-based; summary of the method: as §1
[11] = tested on: SW480; test: Growth inhibition of human SW480 cells at 30 uM after 96 hrs by SRB assay; format: functional, cell-based; summary of the method: as §1
[12] = tested on: 8505C; test: Growth inhibition of human 8505C cells at 30 uM after 96 hrs by SRB assay; format: functional, cell-based; summary of the method: as §1
[13] = tested on: SW-1736; test: Growth inhibition of human SW1736 cells at 30 uM after 96 hrs by SRB assay; format: functional, cell-based; summary of the method: as §1
[14] = organism: Homo sapiens; test: Growth inhibition of human Liposarcoma cells at 30 uM after 96 hrs by SRB assay; format: functional; summary of the method: as §1
[15] = tested on: A2780; test: Cytotoxicity against human A2780 cells after 96 hrs by SRB assay; format: functional, cell-based; settings: A2780, 96 h
Summary of the method: (§2)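 Monolayer cells grown in RPMI 1640 with 10% heat-inactivated FBS and penicillin/streptomycin at 37 °C, 5% CO2. Cells were seeded and, after 24 h, exposed to serial dilutions (0–30 µM; DMSO or DMF ≤0.5% final) for 96 h. They were then fixed with 10% TCA at 4 °C, stained with 0.4% SRB and dissolved in 10 mM Tris, with absorbance read at 570 nm. IC50 comes from semi-log dose–response curves of survival versus untreated controls, from ≥3 independent experiments.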

[16] = tested on: HCT-116; test: Cytotoxicity against human HCT116 cells after 96 hrs by SRB assay; format: functional, cell-based; settings: HCT-116, 96 h; summary of the method: as §2
[17] = tested on: SW-1736; test: Cytotoxicity against human SW1736 cells after 96 hrs by SRB assay; format: functional, cell-based; settings: SW-1736, 96 h; summary of the method: as §2
[18] = tested on: A-431; test: Cytotoxicity against human A431 cells after 96 hrs by SRB assay; format: functional, cell-based; settings: A-431, 96 h; summary of the method: as §2

Compound | growth inhibition (GI) [1] | growth inhibition (GI) [2] | growth inhibition (GI) [3] | growth inhibition (GI) [4] | growth inhibition (GI) [5] | growth inhibition (GI) [6] | growth inhibition (GI) [7] | growth inhibition (GI) [8] | growth inhibition (GI) [9] | growth inhibition (GI) [10] | growth inhibition (GI) [11] | growth inhibition (GI) [12] | growth inhibition (GI) [13] | growth inhibition (GI) [14] | IC50 [15] [µM] | IC50 [16] [µM] | IC50 [17] [µM] | IC50 [18] [µM]
C=C(C)[C@@H]1CC[C@]2([C@H](O)CC(=O)OCC)CC[C@]3(C)[C@H](CC[C@@H]4[C@@]5(C)CC[C@H](OC)C(C)(C)[C@@H]5CC[C@]43C)[C@@H]12 | inactive | inactive | inactive | inactive | inactive | inactive | inactive | inactive | inactive | inactive | inactive | inactive | inactive | inactive |  |  |  | 
C=C(C)[C@@H]1CC[C@]2([C@@H]3O[C@H]3C(=O)OC)CC[C@]3(C)[C@H](CC[C@@H]4[C@@]5(C)CC[C@H](OC(C)=O)C(C)(C)[C@@H]5CC[C@]43C)[C@@H]12 | inactive | inactive | inactive | inactive | inactive |  | inactive | inactive |  | inactive | inactive | inactive |  | inactive | 12.3 | 18.1 | 17.6 | 
C=C(C)[C@@H]1CC[C@]2([C@@H]3O[C@@H]3C#N)CC[C@]3(C)[C@H](CC[C@@H]4[C@@]5(C)CC[C@H](OC(C)=O)C(C)(C)[C@@H]5CC[C@]43C)[C@@H]12 | inactive | inactive | inactive | inactive | inactive | inactive | inactive | inactive | inactive | inactive | inactive | inactive | inactive | inactive |  |  |  | 
C=C(C)[C@@H]1CC[C@]2(/C=C3\CCOC3=O)CC[C@]3(C)[C@H](CC[C@@H]4[C@@]5(C)CC[C@H](OC(C)=O)C(C)(C)[C@@H]5CC[C@]43C)[C@@H]12 | inactive |  | inactive | inactive | inactive | inactive | inactive | inactive |  | inactive | inactive | inactive |  | inactive |  | 13.9 | 18.8 | 19.4
C=C(C)[C@@H]1CC[C@]2(/C=C/C(=O)OCC)CC[C@]3(C)[C@H](CC[C@@H]4[C@@]5(C)CC[C@H](OC)C(C)(C)[C@@H]5CC[C@]43C)[C@@H]12 | inactive | inactive | inactive | inactive | inactive | inactive | inactive | inactive | inactive | inactive | inactive | inactive | inactive | inactive |  |  |  | 
C=C(C)[C@@H]1CC[C@]2(/C=C/C(=O)OCC)CC[C@]3(C)[C@H](CC[C@@H]4[C@@]5(C)CC[C@H](OC(C)=O)C(C)(C)[C@@H]5CC[C@]43C)[C@@H]12 | inactive | inactive | inactive | inactive | inactive | inactive | inactive | inactive | inactive | inactive | inactive | inactive | inactive | inactive |  |  |  | 
C=C(C)[C@@H]1CC[C@]2([C@@H]3O[C@@]34CCOC4=O)CC[C@]3(C)[C@H](CC[C@@H]4[C@@]5(C)CC[C@H](OC(C)=O)C(C)(C)[C@@H]5CC[C@]43C)[C@@H]12 | inactive | inactive |  | inactive | inactive | inactive | inactive | inactive | inactive | inactive | inactive | inactive | inactive | inactive |  |  |  | 
